The source made the active and inactive calls. The calls are words filed in the database; no cut-off is given here.

Experiment [1] has as its target T1, Angiotensin-converting enzyme (Oryctolagus cuniculus, UniProt P12822).
T1 sequence (P12822 whole entry): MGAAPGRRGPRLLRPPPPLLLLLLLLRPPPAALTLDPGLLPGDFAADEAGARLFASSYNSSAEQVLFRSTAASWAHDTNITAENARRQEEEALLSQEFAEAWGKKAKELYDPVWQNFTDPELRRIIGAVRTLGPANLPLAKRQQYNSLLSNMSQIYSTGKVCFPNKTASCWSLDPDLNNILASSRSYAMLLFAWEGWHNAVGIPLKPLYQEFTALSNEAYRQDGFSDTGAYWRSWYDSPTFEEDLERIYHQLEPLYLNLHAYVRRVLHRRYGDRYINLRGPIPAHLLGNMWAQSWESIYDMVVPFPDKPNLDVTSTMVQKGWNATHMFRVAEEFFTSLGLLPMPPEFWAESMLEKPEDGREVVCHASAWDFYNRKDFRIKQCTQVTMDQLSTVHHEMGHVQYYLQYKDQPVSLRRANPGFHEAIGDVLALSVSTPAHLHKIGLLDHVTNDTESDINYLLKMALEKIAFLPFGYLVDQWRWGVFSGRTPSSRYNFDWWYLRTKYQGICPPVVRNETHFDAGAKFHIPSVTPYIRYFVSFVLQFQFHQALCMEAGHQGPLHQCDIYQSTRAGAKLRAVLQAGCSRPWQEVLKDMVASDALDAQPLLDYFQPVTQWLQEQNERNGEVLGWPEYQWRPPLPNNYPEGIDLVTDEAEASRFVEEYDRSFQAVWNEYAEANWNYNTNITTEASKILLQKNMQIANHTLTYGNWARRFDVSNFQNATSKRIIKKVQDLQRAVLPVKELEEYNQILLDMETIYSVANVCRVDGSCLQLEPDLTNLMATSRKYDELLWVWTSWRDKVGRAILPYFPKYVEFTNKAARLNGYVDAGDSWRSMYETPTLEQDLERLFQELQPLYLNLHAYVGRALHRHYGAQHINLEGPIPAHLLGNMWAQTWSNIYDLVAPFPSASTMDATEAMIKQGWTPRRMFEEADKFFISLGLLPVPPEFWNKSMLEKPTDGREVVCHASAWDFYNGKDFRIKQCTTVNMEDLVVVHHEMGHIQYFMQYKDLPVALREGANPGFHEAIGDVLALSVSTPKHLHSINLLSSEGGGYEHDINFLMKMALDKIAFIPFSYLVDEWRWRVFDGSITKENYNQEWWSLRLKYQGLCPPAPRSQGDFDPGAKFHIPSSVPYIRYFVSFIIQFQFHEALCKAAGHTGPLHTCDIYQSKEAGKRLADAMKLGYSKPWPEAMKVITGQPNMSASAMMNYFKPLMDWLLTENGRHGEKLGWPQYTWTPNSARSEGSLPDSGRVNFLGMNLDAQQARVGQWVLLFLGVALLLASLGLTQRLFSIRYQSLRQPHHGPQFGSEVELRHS
Briefly: Tested for 50% inhibition of Angiotensin converting enzyme(ACE) obtained from rabbit lung (in vitro). Summed up:
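ACE was partially purified from rabbit lung and incubated with the synthetic substrate Hip-His-Leu. The hippuric acid product was measured spectrophotometrically. IC50 was read graphically from a range of inhibitor concentrations within the assay's linear range. Each determination was done in duplicate and repeated once.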

Experiment [2] concerns Rattus norvegicus. Briefly: Tested for percent inhibition of maximum angiotensin I (AI) pressor response in rats on oral administration of 300 mg/kg after 2 hr. Format: functional. Summed up:
(§1)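 Conscious catheterized SHR were prepared as for blood pressure recording. At set times after dosing, angiotensin I was injected intraarterially in 0.5 mL. The rise in arterial pressure was recorded and expressed as percent inhibition of the angiotensin I pressor response.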

Experiment [3] concerns Rattus norvegicus. In words: Antihypertensive activity was measured in spontaneously hypertensive rat (SHR) by measuring the maximum blood pressure when administered orally at dose of 10 mg/kg after 4 h. It is filed as functional. Conditions: route oral. Summed up:
(§2)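 Conscious, fully ambulatory SHR (250–280 g) were fitted with an arterial catheter led through an infusion swivel inside a protective spring. After 24 h recovery from surgery, rats were housed singly. Mean arterial pressure was recorded continuously after dosing over a 6-h period, with later readings up to 24 h. Rats had chow and tap water freely under a 12-h light cycle.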

The next experiment has as its target T2, Thromboxane-A synthase (Homo sapiens, UniProt P24557).
T2 sequence (P24557 whole entry): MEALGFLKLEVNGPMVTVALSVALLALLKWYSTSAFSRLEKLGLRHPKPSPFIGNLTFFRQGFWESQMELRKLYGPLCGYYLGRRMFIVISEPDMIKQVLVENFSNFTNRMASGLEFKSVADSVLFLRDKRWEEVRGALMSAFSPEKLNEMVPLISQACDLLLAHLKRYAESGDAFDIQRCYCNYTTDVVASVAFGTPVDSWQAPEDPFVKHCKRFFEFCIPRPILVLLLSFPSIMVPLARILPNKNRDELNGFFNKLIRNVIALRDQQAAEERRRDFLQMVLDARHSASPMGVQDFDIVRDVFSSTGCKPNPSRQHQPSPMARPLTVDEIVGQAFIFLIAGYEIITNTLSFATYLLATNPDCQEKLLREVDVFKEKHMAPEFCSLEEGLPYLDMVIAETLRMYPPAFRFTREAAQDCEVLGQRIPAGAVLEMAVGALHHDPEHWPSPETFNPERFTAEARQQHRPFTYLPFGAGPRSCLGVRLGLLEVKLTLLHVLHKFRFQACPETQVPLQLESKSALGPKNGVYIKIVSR
Briefly: Tested for 50% inhibition of thromboxane synthase (TxS) in human platelets (in vitro). Summed up: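 IC50 was obtained graphically from a range of compound concentrations within the linear range of the assay. Determinations were made in duplicate and repeated once.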

Experiment [4] relates to Rattus norvegicus. Briefly: Antihypertensive activity was measured in spontaneously hypertensive rat (SHR) by measuring the blood pressure after 24 hours on interarterial administration at dose of 1 mg/kg; Not significant. It is filed as functional, organism-based. Details: dose 1 mg/kg. Conditions: Artery. Summed up: as §2
Experiment [5] relates to Rattus norvegicus. Briefly: Tested for percent inhibition of maximum angiotensin I (AI) pressor response in rats on oral administration of 300 mg/kg after 4 hr. Format: functional. Summed up:
as §1

For experiment [6], the species on record is Rattus norvegicus. As to conditions: 10 mg/kg.
Experiment [7] deals with Rattus norvegicus. Briefly: Antihypertensive activity was measured in spontaneously hypertensive rat (SHR) by measuring the blood pressure on interarterial administration at dose of 1 mg/kg after 4 h. Format: functional, Artery. Summed up:
as §2

As for `Cn1c(-c2cccnc2)c(CCCCCC(=O)N2CCC(NCCCC[C@H](N[C@@H]3CCc4ccccc4N(CC(=O)[O-])C3=O)C(=O)[O-])CC2)c2cc(Cl)ccc21.[Na+].[Na+]`, the IC50 was 12 nM in experiment [1] and 20 nM against Thromboxane-A synthase. The inhibition in vivo at 300 mg/kg with Rattus norvegicus [2] came out at 76%; with Rattus norvegicus [5] it was 51%. The “Max delta BP” value with Rattus norvegicus [3] is recorded as -35 mmHg; with Rattus norvegicus [7] it was -24 mmHg. The Delta blood pressure entry in the experiment on Rattus norvegicus [4] and in the experiment listed under Rattus norvegicus [6] was “inactive” in each case.

The values above are taken from ChEMBL document CHEMBL1127543, “Dual angiotensin converting enzyme/thromboxane synthase inhibitors” (J Med Chem, 1994).
